Experimental data: ChEMBL document CHEMBL4316593 (Eur J Med Chem, 2019)
Activity calls are given as the source filed them. No cut-off for these calls is given here.

Key:
[1] = system: MEF; test: Cytotoxicity against MEF assessed as cell death at 100 uM measured after 48 hrs by trypan blue dye-based cell counting analysis; conditions: mouse
[2] = Inhibition of RTK/PI3K/AKT/mTOR signaling in human U87 cells assessed as down regulation of CDK5RAP2 gene expression at cytotoxic IC50 measured after 48 hrs relative to control; type: cell-based; conditions: U-87MG ATCC
Method in brief: (§1)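 U87 cells grown in MEM with 10% FBS at 37°C, 5% CO2. Cells exposed to IC50 of test compound for 48 hrs, alongside untreated and cisplatin controls, each condition in triplicate. RNA isolated and profiled; differential expression called with DESeq2 (q-value < 0.05, fold change > 1.5), fold change versus untreated.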

[3] = Inhibition of RTK/PI3K/AKT/mTOR signaling in human U87 cells assessed as up regulation of FAM131C gene expression at cytotoxic IC50 measured after 48 hrs relative to control; type: cell-based; conditions: U-87MG ATCC
Method in brief: (§2)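 Cells were exposed for 48hrs at 37°C in humidified 5% CO₂ to the compound at its previously determined IC₅₀, with Cisplatin at its IC₅₀ and an untreated negative control alongside. Each condition was run in triplicate. RNA was isolated from all samples by the same protocol. Genes were called differentially expressed by DESeq2 at q-value < 0.05 and fold change > 1.5.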

[4] = Inhibition of RTK/PI3K/AKT/mTOR signaling in human U87 cells assessed as up regulation of USH1 protein network component harmonin gene expression at cytotoxic IC50 measured after 48 hrs relative to control; type: cell-based; conditions: U-87MG ATCC
[5] = Inhibition of RTK/PI3K/AKT/mTOR signaling in human U87 cells assessed as down regulation of ATP6V0D1 gene expression at cytotoxic IC50 measured after 48 hrs relative to control; type: cell-based; conditions: U-87MG ATCC; method in brief: as §1
[6] = system: U-87 MG; test: Cell cycle arrest in human U87 cells assessed as change in CDK1 gene expression at cytotoxic IC50 measured after 48 hrs […] relative to control; type: functional, U-87MG ATCC
Method in brief: (§3)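 U87 expression profiling. Cells incubated 48hrs at 37°C, 5% CO₂ with the IC₅₀ concentration, alongside a cisplatin and an untreated control, in triplicate. RNA was isolated by one common protocol and profiled. DEGs were called with DESeq2 (q < 0.05, fold change > 1.5) and expressed as fold change versus untreated.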

[7] = system: U-87 MG; test: Cell cycle arrest in human U87 cells assessed as change in CDK2 gene expression at cytotoxic IC50 measured after 48 hrs […] relative to control; type: functional, U-87MG ATCC; method in brief: as §3
[8] = Inhibition of RTK/PI3K/AKT/mTOR signaling in human U87 cells assessed as up regulation of QSOX2 gene expression at cytotoxic IC50 measured after 48 hrs relative to control; type: cell-based; conditions: U-87MG ATCC; method in brief: as §2
[9] = Inhibition of RTK/PI3K/AKT/mTOR signaling in human U87 cells assessed as down regulation of LAMA2 gene expression at cytotoxic IC50 measured after 48 hrs relative to control; type: cell-based; conditions: U-87MG ATCC; method in brief: as §1
[10] = Inhibition of RTK/PI3K/AKT/mTOR signaling in human U87 cells assessed as down regulation of NLRC5 gene expression at cytotoxic IC50 measured after 48 hrs relative to control; type: cell-based; conditions: U-87MG ATCC; method in brief: as §2
[11] = Inhibition of RTK/PI3K/AKT/mTOR signaling in human U87 cells assessed as down regulation of USP47 gene expression at cytotoxic IC50 measured after 48 hrs relative to control; type: cell-based; conditions: U-87MG ATCC; method in brief: as §2
[12] = system: U-87 MG; test: Induction of apoptosis in human U87 cells assessed as change in GADD45B gene expression at cytotoxic IC50 measured after 48 hrs […] relative to control; type: functional, U-87MG ATCC; method in brief: as §1
[13] = system: U-87 MG; test: Induction of apoptosis in human U87 cells assessed as change in TUBA4A gene expression at cytotoxic IC50 measured after 48 hrs by […] relative to control; type: functional, U-87MG ATCC; method in brief: as §1
[14] = Inhibition of RTK/PI3K/AKT/mTOR signaling in human U87 cells assessed as down regulation of ZNF106 gene expression at cytotoxic IC50 measured after 48 hrs relative to control; type: cell-based; conditions: U-87MG ATCC; method in brief: as §2
[15] = system: U-87 MG; test: Induction of apoptosis in human U87 cells assessed as change in ERN1 gene expression at cytotoxic IC50 measured after 48 hrs […] relative to control; type: functional, U-87MG ATCC; method in brief: as §1
[16] = system: U-87 MG; test: Cell cycle arrest in human U87 cells assessed as change in GADD45B gene expression at cytotoxic IC50 measured after 48 hrs […] relative to control; type: functional, U-87MG ATCC; method in brief: as §3
[17] = Inhibition of RTK/PI3K/AKT/mTOR signaling in human U87 cells assessed as down regulation of ZMAT2 gene expression at cytotoxic IC50 measured after 48 hrs relative to control; type: cell-based; conditions: U-87MG ATCC; method in brief: as §2
[18] = Inhibition of RTK/PI3K/AKT/mTOR signaling in human U87 cells assessed as up regulation of IER3 gene expression at cytotoxic IC50 measured after 48 hrs relative to control; type: cell-based; conditions: U-87MG ATCC; method in brief: as §2
[19] = system: U-87 MG; test: Induction of apoptosis in human U87 cells assessed as change in JUN gene expression at cytotoxic IC50 measured after 48 hrs […] relative to control; type: functional, U-87MG ATCC; method in brief: as §1
[20] = Inhibition of RTK/PI3K/AKT/mTOR signaling in human U87 cells assessed as up regulation of neuron navigator 1 gene expression at cytotoxic IC50 measured after 48 hrs relative to control; type: cell-based
[21] = system: LN-229; test: Cell cycle arrest in human LN229 cells assessed as decrease in accumulation at S-phase at cytotoxic IC50 measured after 48 hrs by propidium iodide staining based fluorescence cell imaging analysis; type: functional
Method in brief: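 Cell cycle by PI staining. Cells seeded at 1×10^6 and grown overnight at 37°C, 5% CO₂, then exposed for 48hrs at their IC₅₀ concentration, with DMSO and cisplatin controls. Cells were trypsinized, washed in cold PBS and fixed in 70% ethanol at 4°C for 30 min. They were stained with PI in Triton X-100/RNase for 15 min at 37°C and imaged by fluorescence microscopy. Reported as mean ± S.E.M of triplicates.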

[22] = Inhibition of RTK/PI3K/AKT/mTOR signaling in human U87 cells assessed as up regulation of AXL gene expression at cytotoxic IC50 measured after 48 hrs relative to control; type: cell-based; conditions: U-87MG ATCC; method in brief: as §2
[23] = Inhibition of RTK/PI3K/AKT/mTOR signaling in human U87 cells assessed as up regulation of CAPN1 gene expression at cytotoxic IC50 measured after 48 hrs relative to control; type: cell-based; conditions: U-87MG ATCC; method in brief: as §2
[24] = system: U-87 MG; test: Induction of DNA damage in human U87 cells assessed as change in FANCI gene expression at cytotoxic IC50 measured after 48 hrs […] relative to control; type: functional, U-87MG ATCC; method in brief: as §3
[25] = Inhibition of RTK/PI3K/AKT/mTOR signaling in human U87 cells assessed as up regulation of solute carrier family 4 member 2 gene expression at cytotoxic IC50 measured after 48 hrs relative to control; type: cell-based; conditions: U-87MG ATCC
[26] = Inhibition of RTK/PI3K/AKT/mTOR signaling in human U87 cells assessed as up regulation of RPS14 gene expression at cytotoxic IC50 measured after 48 hrs relative to control; type: cell-based; conditions: U-87MG ATCC
Method in brief: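 U87 cells were exposed for 48 hrs at 37°C under 5% CO₂, with cisplatin and untreated controls, all in triplicate. RNA was isolated by the same protocol for every sample and expression profiled from mapped reads. Differential expression against untreated cells was called in DESeq2 (q-value < 0.05, fold change > 1.5).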

CC(=O)C(=NNc1ccccc1C#N)C(C)=O
Activity [1]: < 20%
log2FC [2]: -0.519
log2FC [3]: 2.04
log2FC [4]: 1.03
log2FC [5]: -1.21
fold change (FC) [6]: 1.569
fold change (FC) [7]: 1.392
log2FC [8]: 0.599
log2FC [9]: -1.14
log2FC [10]: -1.26
log2FC [11]: -0.615
log2FC [12]: -2.899
log2FC [13]: 1.583
log2FC [14]: -0.749
log2FC [15]: -1.369
fold change (FC) [16]: -2.899
log2FC [17]: -0.716
log2FC [18]: 0.384
log2FC [19]: -3.064
log2FC [20]: 0.879
Activity [21]: Active
log2FC [22]: 1.89
log2FC [23]: 0.475
fold change (FC) [24]: 1.708
log2FC [25]: 1.04
log2FC [26]: 0.607
